In ChEMBL document CHEMBL4706489, “Hydrogen sulfide releasing oridonin derivatives induce apoptosis through extrinsic and intrinsic pathways” (Eur J Med Chem, 2020):
The source made the active and inactive calls. The rule behind the calls is not given here.

Key:
HepG2 [1] = test: Induction of cell cycle arrest in human HepG2 cells assessed as accumulation at S phase at 2 uM after 48 hrs by propidium iodide staining based flow cytometric analysis (reference value: 33.22 to 33.58%); format: functional
K562 [2] = test: Induction of apoptosis in human K562 cells assessed as chromatin shrinking after 24 to 48 hrs by Hoechst 33258 staining based fluorescence microscopic method; format: functional, cell-based; conditions: dose 1-4 µM, time 24-48 hrs
Method in brief: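 K562 cells were exposed to 1.0, 2.0 or 4.0 test agent, with DMSO as vehicle control, for 24 h and 48 h. They were harvested, washed twice in PBS and stained with Hoechst 33258 (0.5 mg/mL in PBS) for 30 min in darkness. Slides were viewed by fluorescence microscopy with a DAPI filter. Three random fields of about 200 nuclei per sample were scored as % apoptotic nuclei. Three independent experiments.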

K562 [3] = test: Induction of apoptosis in human K562 cells assessed as necrotic cells at 0.5 uM after 48 hrs by annexin V FITC and propidium iodide staining based flow cytometric analysis (reference value: 0.69%); format: functional
K562 [4] = test: Induction of apoptosis in human K562 cells assessed as late apoptotic cells at 1 uM after 48 hrs by annexin V FITC and propidium iodide staining based flow cytometric analysis (reference value: 0.42%); format: functional
K562 [5] = test: Induction of apoptosis in human K562 cells assessed as late apoptotic cells at 2 uM after 48 hrs by annexin V FITC and propidium iodide staining based flow cytometric analysis (reference value: 0.42%); format: functional
HepG2 [6] = test: Induction of apoptosis in human HepG2 cells assessed as early apoptotic cells at 1 uM after 48 hrs by annexin V FITC and propidium iodide staining based flow cytometric analysis (reference value: 2.89%); format: functional
K562 [7] = test: Induction of apoptosis in human K562 cells assessed as increase in Bax protein expression at 1 uM after 24 hrs by chemiluminescence based apoptosis array method; format: functional, cell-based
Method in brief: (§1)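 K562 cells were treated with 1 test agent for 24 h. Diluted total-cell lysates were applied to a human apoptosis antibody array covering 35 apoptosis-related proteins for 24 h. Unbound protein was washed off, and arrays were probed with a biotinylated detection antibody for 1 h. Relative expression was read from chemiluminescent signal by digital imaging.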

K562 [8] = test: Induction of apoptosis in human K562 cells assessed as decrease in C-IAP2 protein expression at 1 uM after 24 hrs by chemiluminescence based apoptosis array method; format: functional, cell-based; method in brief: as §1
K562 [9] = test: Induction of apoptosis in human K562 cells assessed as decrease in survivin protein expression at 1 uM after 24 hrs by chemiluminescence based apoptosis array method; format: functional, cell-based; method in brief: as §1
K562 [10] = test: Induction of apoptosis in human K562 cells assessed as increase in DR4 protein expression at 1 uM after 24 hrs by chemiluminescence based apoptosis array method; format: functional, cell-based; method in brief: as §1
K562 [11] = test: Induction of apoptosis in human K562 cells assessed as increase in DR5 protein expression at 1 uM after 24 hrs by chemiluminescence based apoptosis array method; format: functional, cell-based; method in brief: as §1
HCT-116 = test: Antiproliferative activity against human HCT-116 cells assessed as reduction in cell viability after 72 hrs by MTT assay; conditions: HCT-116, 72 h
K562 [12] = test: Induction of apoptosis in human K562 cells after 48 hrs by annexin V FITC and propidium iodide staining based flow cytometric analysis; conditions: dose 0.5-2 µM

IC50 (HCT-116): 5.81 µM
SMILES: C=C1C(=O)[C@]23[C@H](OC(=O)CCC(=O)OCCCCCCOc4ccc(-c5cc(=S)ss5)cc4)[C@H]1CC[C@H]2[C@@]12CO[C@@]3(O)[C@@H](O)[C@@H]1C(C)(C)CC[C@@H]2OC(C)=O
Activity (HepG2 [1]): 28.3% | Activity (K562 [2]): Dose-dependent effect | Activity (K562 [3]): 1.1% | Activity (K562 [4]): 8.38% | Activity (K562 [5]): 27.29% | Activity (HepG2 [6]): 25.53% | Activity (K562 [7]): Active | Activity (K562 [8]): Active | Activity (K562 [9]): Active | Activity (K562 [10]): Active | Activity (K562 [11]): Active | Activity (K562 [12]): Dose-dependent effect
